Measured values published in ChEMBL document CHEMBL3580567 (J Med Chem, 2015).
Active and inactive are the calls of the source. The calls are words filed in the database; no cut-off is given here.

Experiments:
[1] = molecular target: T1, Melatonin receptor type 1A (Homo sapiens, UniProt P48039); experiment: Displacement of 2-[125I]-iodomelatonin from human melatonin receptor-1 transfected in CHO cell membranes after 120 mins
[2] = molecular target: T2, Melatonin receptor type 1B (Homo sapiens, UniProt P49286); experiment: Displacement of 2-[125I]-iodomelatonin from human melatonin receptor-2 transfected in CHO cell membranes after 120 mins
T2 sequence (P49286 whole entry): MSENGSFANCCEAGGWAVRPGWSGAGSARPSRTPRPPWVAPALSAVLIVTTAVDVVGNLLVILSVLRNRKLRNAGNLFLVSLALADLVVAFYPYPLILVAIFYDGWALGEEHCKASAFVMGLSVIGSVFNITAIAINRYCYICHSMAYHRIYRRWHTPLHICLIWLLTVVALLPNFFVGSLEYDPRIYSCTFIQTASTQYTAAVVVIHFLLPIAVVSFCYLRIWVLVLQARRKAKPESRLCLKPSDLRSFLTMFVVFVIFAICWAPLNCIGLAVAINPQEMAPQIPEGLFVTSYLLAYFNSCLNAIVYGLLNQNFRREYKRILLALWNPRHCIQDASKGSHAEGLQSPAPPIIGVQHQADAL

[3] = molecular target: T1, Melatonin receptor type 1A; experiment: Agonist activity at human melatonin receptor-1 transfected in CHO cell membranes after 1 hr by GTPgammaS binding assay; format: functional
[4] = molecular target: T1, Melatonin receptor type 1A; experiment: Agonist activity at human melatonin receptor-1 transfected in CHO cell membranes after 1 hr by GTPgammaS binding assay relative to melatonin; format: functional
Method in brief: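 CHO membranes (20 µg/mL) stably expressing human MT1 or MT2 in 20 mM HEPES pH 7.4, 100 mM NaCl, 3 µM GDP, 3 mM MgCl2, 20 µg/mL saponin. Incubated with 0.2 nM [35S]GTPγS for 1 h at rt, then filtered. Non-specific binding defined with 10 µM GTPγS. Seven concentrations in duplicate; EC50 and Emax fitted.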

[5] = molecular target: T2, Melatonin receptor type 1B; experiment: Agonist activity at human melatonin receptor-2 transfected in CHO cell membranes after 1 hr by GTPgammaS binding assay; format: functional
[6] = (§1) Induction of primary neuronal stem cell differentiation derived from subgranular zone of dentate gyrus of Wistar rat hippocampus assessed as upregulation of TuJ1 expression at 10 uM incubated for 7 days followed by 48 hrs incubation in presence of serum and absence of EGF by DAPI staining-based fluorescence microscopic analysis in presence of melatonin receptor antagonist luzindole; format: functional; conditions: Primary neuron
Method in brief: (§2)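 Neurospheres came from the SGZ of the dentate gyrus of adult male Wistar rats (8-12 weeks). They were grown in DMEM/F12 with 10 ng/mL EGF, 10 ng/mL FGF and B27. After 3 days, cultures were treated with compounds for 7 days. They were then plated on poly-L-lysine coverslips for 48 h with serum and without growth factors. Cells were immunostained for TuJ1 and MAP-2 with DAPI nuclei. Positive cells were counted by fluorescence microscopy in five NS per condition over three independent experiments. Untreated cultures gave basal values.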

[7] = as §1, with “maturation” for “differentiation”, “MAP-2” for “TuJ1”, “days” for “days followed by 48 hrs incubation in presence of serum and absence of EGF”; format: functional, tissue-based; conditions: Primary neuron; method in brief: as §2
[8] = Permeability of the compound at 100 ug/ml after 240 mins by PAMPA; format: physicochemical; conditions: 4 h
Method in brief: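 For PAMPA-BBB, the filter was coated with porcine brain lipid in dodecane (20 mg/mL). Donor compound was 100 µg/mL in PBS:ethanol 70:30, pH 7.4, and the acceptor held PBS:ethanol 70:30. Plates were incubated 240 min at 25 °C. Acceptor concentration was read by UV-Vis at five wavelengths in four wells, over at least three runs. Eleven quality-control standards were included.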

[9] = as §1, with “expression” for “expression at 10 uM”, “analysis” for “analysis in presence of melatonin receptor antagonist luzindole”; format: functional, tissue-based; conditions: Primary neuron; method in brief: as §2
[10] = Induction of primary neuronal stem cell maturation derived from subgranular zone of dentate gyrus of Wistar rat hippocampus assessed as upregulation of MAP-2 expression incubated for 7 days by DAPI staining-based fluorescence microscopic analysis; format: functional; conditions: Primary neuron; method in brief: as §2
[11] = molecular target: Glycogen synthase kinase-3 beta (Homo sapiens) (UniProt P49841); experiment: Binding affinity to GSK-3beta receptor (unknown origin) at 10 uM
Chain of Glycogen synthase kinase-3 beta (Homo sapiens) (P49841 whole entry, looked up): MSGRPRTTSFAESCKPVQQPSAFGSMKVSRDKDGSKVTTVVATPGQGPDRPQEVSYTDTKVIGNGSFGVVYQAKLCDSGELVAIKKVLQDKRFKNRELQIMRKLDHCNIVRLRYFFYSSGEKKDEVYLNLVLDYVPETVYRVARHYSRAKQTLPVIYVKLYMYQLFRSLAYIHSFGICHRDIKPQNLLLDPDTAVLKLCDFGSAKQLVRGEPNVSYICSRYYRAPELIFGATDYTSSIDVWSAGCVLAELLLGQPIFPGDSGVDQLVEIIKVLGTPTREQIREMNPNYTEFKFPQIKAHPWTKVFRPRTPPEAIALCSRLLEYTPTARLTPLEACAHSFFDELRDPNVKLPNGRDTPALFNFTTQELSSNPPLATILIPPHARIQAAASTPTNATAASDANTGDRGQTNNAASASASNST

[12] = molecular target: Cannabinoid receptor 1 (Homo sapiens) (UniProt P21554); experiment: Binding affinity to CB1 receptor (unknown origin) at 10 uM
Chain of Cannabinoid receptor 1 (Homo sapiens) (P21554 whole entry): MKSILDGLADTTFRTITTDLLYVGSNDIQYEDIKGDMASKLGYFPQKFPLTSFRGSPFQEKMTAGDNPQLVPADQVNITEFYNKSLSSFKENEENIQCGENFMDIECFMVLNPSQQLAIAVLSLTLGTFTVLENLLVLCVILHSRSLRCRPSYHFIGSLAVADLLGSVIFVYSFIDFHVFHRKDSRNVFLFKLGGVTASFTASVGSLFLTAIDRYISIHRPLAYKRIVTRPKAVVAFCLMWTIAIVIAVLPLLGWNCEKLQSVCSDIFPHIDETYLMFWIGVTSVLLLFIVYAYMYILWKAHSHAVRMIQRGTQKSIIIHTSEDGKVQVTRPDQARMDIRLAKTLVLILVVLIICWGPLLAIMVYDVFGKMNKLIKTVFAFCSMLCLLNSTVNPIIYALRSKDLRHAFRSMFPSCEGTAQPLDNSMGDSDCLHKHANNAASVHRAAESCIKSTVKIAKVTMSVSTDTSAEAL

[13] = molecular target: Cannabinoid receptor 2 (Homo sapiens) (UniProt P34972); experiment: Binding affinity to CB2 receptor (unknown origin) at 10 uM
Chain of Cannabinoid receptor 2 (Homo sapiens) (P34972 whole entry): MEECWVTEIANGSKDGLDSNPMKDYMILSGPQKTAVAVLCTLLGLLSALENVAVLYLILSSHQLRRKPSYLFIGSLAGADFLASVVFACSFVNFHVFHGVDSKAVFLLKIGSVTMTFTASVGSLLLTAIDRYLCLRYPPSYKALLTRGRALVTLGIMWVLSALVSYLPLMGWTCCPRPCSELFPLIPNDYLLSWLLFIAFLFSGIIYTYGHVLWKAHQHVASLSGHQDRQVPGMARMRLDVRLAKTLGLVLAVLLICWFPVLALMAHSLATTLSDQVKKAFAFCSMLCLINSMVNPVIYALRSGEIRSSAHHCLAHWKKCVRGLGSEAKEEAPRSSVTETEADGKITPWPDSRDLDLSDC

[14] = molecular target: 5-hydroxytryptamine receptor 2A (Homo sapiens) (UniProt P28223); experiment: Binding affinity to 5HT-2A receptor (unknown origin) at 10 uM
Chain of 5-hydroxytryptamine receptor 2A (Homo sapiens) (P28223 whole entry): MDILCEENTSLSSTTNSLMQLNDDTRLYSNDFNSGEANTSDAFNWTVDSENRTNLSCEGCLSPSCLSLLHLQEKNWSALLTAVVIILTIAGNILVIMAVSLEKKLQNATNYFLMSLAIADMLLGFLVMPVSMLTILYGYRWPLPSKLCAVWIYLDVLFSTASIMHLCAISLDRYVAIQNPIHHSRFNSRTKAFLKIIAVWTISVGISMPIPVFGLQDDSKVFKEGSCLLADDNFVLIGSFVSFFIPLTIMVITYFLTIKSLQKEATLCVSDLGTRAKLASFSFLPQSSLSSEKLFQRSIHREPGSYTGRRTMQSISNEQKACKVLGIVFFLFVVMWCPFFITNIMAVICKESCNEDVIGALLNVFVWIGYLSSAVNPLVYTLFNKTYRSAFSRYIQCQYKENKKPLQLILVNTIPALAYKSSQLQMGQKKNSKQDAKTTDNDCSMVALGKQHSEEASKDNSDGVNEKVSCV

[15] = molecular target: 5-hydroxytryptamine receptor 2B (Homo sapiens) (UniProt P41595); experiment: Binding affinity to 5HT-2B receptor (unknown origin) at 10 uM
Chain of 5-hydroxytryptamine receptor 2B (Homo sapiens) (P41595 whole entry): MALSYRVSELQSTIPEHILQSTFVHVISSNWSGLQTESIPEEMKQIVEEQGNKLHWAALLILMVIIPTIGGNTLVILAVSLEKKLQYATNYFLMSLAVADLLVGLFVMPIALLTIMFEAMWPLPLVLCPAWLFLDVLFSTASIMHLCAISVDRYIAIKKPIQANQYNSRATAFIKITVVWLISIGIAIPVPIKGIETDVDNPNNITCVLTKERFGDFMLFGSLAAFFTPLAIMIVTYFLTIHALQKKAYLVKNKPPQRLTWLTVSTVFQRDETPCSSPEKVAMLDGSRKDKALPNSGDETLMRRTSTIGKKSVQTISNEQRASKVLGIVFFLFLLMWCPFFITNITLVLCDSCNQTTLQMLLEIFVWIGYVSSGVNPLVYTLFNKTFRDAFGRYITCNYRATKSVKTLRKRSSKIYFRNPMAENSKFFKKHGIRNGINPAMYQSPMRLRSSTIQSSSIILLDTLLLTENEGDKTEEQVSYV

[16] = molecular target: T3, 5-hydroxytryptamine receptor 2C (Homo sapiens) (UniProt P28335); experiment: Binding affinity to 5HT-2C receptor (unknown origin) at 10 uM
T3 sequence (whole entry): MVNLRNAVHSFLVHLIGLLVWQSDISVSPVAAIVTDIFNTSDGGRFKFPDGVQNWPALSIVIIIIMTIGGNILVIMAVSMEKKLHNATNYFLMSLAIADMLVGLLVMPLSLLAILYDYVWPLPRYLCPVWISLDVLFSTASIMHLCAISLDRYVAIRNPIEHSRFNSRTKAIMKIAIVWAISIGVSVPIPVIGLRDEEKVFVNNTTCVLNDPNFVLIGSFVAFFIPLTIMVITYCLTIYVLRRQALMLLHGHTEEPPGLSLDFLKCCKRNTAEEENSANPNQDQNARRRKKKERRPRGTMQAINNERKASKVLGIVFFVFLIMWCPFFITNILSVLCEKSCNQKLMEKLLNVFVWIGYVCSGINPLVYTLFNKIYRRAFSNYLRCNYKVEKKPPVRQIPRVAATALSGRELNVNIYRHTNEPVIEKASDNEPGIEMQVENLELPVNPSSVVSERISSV

[17] = molecular target: Sodium-dependent serotonin transporter (Homo sapiens) (UniProt P31645); experiment: Binding affinity to SERT (unknown origin) at 10 uM
Chain of Sodium-dependent serotonin transporter (Homo sapiens) (P31645 whole entry, looked up): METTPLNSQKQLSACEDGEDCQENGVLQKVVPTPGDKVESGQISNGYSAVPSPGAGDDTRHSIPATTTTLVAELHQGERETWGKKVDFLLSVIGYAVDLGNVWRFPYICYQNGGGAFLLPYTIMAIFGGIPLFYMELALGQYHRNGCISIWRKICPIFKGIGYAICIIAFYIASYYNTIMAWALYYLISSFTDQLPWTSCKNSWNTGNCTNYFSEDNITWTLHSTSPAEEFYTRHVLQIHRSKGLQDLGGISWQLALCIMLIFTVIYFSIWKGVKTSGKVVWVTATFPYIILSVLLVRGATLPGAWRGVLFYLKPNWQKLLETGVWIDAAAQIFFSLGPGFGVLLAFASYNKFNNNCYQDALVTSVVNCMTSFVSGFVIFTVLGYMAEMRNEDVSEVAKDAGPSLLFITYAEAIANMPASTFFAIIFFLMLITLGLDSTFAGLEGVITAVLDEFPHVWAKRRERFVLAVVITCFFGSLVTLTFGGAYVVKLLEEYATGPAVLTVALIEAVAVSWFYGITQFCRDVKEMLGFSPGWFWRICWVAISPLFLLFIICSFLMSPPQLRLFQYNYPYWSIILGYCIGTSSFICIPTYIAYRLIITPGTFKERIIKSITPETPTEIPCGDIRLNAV

[18] = molecular target: T2, Melatonin receptor type 1B; experiment: Agonist activity at human recombinant melatonin receptor-2 expressed in CHO cells assessed as decrease of cAMP level after 10 mins by HTRF assay; format: functional, cell-based
Method in brief: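 Functional agonist profiling was done by CEREP on cells expressing human recombinant MT receptors. MT1 was read by cellular dielectric spectroscopy and MT2 by homogeneous time-resolved fluorescence. The protocols are those on the company website.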

[19] = molecular target: T4, Melatonin receptor type 1B (Homo sapiens) (UniProt P49286); experiment: Agonist activity at human recombinant melatonin receptor-2 expressed in CHO cells assessed as decrease of cAMP level after 10 mins by HTRF assay relative to melatonin; format: functional, cell-based
T4 sequence (whole entry): T2 sequence (P49286 whole entry)

T1 sequence (P48039 whole entry): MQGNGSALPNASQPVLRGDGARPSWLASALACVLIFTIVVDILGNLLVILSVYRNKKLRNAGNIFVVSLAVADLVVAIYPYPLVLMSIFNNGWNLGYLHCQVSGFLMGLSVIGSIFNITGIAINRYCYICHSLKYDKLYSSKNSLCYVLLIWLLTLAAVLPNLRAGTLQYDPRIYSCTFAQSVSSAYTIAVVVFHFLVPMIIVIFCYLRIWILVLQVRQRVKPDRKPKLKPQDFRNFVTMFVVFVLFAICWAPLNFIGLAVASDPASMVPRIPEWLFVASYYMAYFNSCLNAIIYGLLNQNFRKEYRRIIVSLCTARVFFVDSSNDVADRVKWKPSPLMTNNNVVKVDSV

Structure (SMILES): COc1ccc2[nH]cc(CCc3nnc(C)o3)c2c1
- Ki [1]: 0.709 µM
- Ki [2]: 0.19 µM
- EC50 [3]: 0.961 µM
- Emax [4]: 19%
- EC50 [5]: 0.881 µM
- Activity [6]: inactive
- Activity [7]: inactive
- permeability [8]: permeable
- Activity [9]: Dose-dependent effect
- Activity [10]: Dose-dependent effect
- Activity [11]: inactive
- Activity [12]: inactive
- Activity [13]: inactive
- Activity [14]: inactive
- Activity [15]: inactive
- Activity [16]: inactive
- Activity [17]: inactive
- EC50 [18]: 1.6 µM
- Emax [19]: 92%
